ChEMBL document CHEMBL1129563, “Opioid antagonist activity of naltrexone-derived bivalent ligands: importance of a properly oriented molecular scaffold to guide "address" recognition at kappa opioid receptors” (J Med Chem, 1996)

How the values were obtained:
[1] = biological target: T1, Opioid receptors; mu & delta (Homo sapiens) (UniProt P41143+P35372); experiment: Selectivity ratio between delta to that of mu opioid receptor; format: protein assay
Method in brief: (§1)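 Antagonism was tested on electrically stimulated guinea pig ileum (morphine, EK, DAMGO, U-50488) and mouse vas deferens (DADLE, DPDPE). Antagonist (usually 100 nM, some at 20 nM) was incubated 15 min before agonist. IC50 ratio is agonist IC50 with antagonist over control IC50 in the same preparation. Ke = [antagonist]/(IC50 ratio − 1). Three or more replicates were run. Selectivity is given as Ke ratios.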

[2] = biological target: Delta-type opioid receptor (Homo sapiens) (UniProt P41143); experiment: Ke value was obtained from IC50 ratio value when compared with delta opioid agonist in […] using DPDPE as radioligand; format: functional, tissue-based; settings: target entry is the homologue from another species
[3] = biological target: Mu-type opioid receptor (Cavia porcellus) (UniProt P97266); experiment: Ke value was obtained from IC50 ratio value when compared with Opioid receptor mu 1 agonist in Guinea pig Ileum using DAMGO as radioligand; format: functional, tissue-based; method in brief: as §1
[4] = biological target: Delta-type opioid receptor (Homo sapiens) (UniProt P41143); experiment: Selectivity ratio between Ke value to that of DAMGO (using DADLE as agonist; delta agonist/DAMGO); format: functional
Method in brief: (§2)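 Ke values came from IC50 ratios (n ≥ 3) in GPI and MVD, with antagonist preincubated 15 min. Ke = [antagonist]/(IC50 ratio − 1). The reported ratio is Ke against a κ agonist (EK, U-50488) or δ agonist (DADLE, DPDPE) divided by Ke against DAMGO.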

[5] = biological target: T2, Opioid receptors; mu & kappa (Homo sapiens) (UniProt P41145+P35372); experiment: Selectivity ratio between kappa and mu opioid receptor from guinea pig brain membrane
Method in brief: (§3)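 Competition binding against radioligands in guinea pig brain membranes. μ sites used [3H]DAMGO. κ sites used [3H]EK with 1 μM DAMGO, and δ sites used [3H]DADLE with 1 μM DAMGO. Ki is the geometric mean of three replicates. Selectivity is given as δ/μ and κ/μ Ki ratios.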

[6] = biological target: T3, Kappa-type opioid receptor (Cavia porcellus, UniProt P41144); experiment: Binding affinity against Kappa Opioid receptor in Guinea pig brain membranes; format: cell membranes, Membrane; method in brief: as §3
[7] = tested on: Mus musculus; experiment: Antagonistic activity after […] with a peak time of 30 mins in mice (using DPDPE as agonist, delta selective); format: functional
Method in brief: (§4)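 Tail-flick test in Swiss Webster mice. The antagonist was given sc at 6.2 μmol/kg, timed so its 30 min peak fell at the centre of the observation period. Morphine and U-50488 were given sc (μmol/kg) and DPDPE icv (nmol/mouse). Agonist ED50 was found in control and treated mice and expressed as the treated/control ED50 ratio.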

[8] = biological target: Kappa-type opioid receptor (Cavia porcellus) (UniProt P41144); experiment: Ke value was obtained from IC50 ratio value when compared with Opioid receptor kappa 1 agonist in Guinea pig Ileum using U-50488 as radioligand; format: functional, tissue-based; method in brief: as §1
[9] = tested on: Mus musculus; experiment: Antagonistic activity after subcutaneous administration (6.2 umol/kg) with a peak time of 30 mins in mice (using morphine as agonist, mu selective); format: functional; settings: sc, 0.5 h; method in brief: as §4
[10] = biological target: T1, Opioid receptors; mu & delta (Homo sapiens); experiment: Selectivity ratio between delta and mu opioid receptor from guinea pig brain membrane; method in brief: as §3
[11] = Ratio of antagonistic activity treated/control in Mice; antinociceptive effect of morphine opioid agonist in Mice; format: functional; method in brief: as §4
[12] = biological target: Kappa-type opioid receptor (Homo sapiens) (UniProt P41145); experiment: Selectivity ratio between Ke value to that of DAMGO (using U-50488 as agonist; k agonist/DAMGO); format: functional; method in brief: as §2
[13] = biological target: Delta-type opioid receptor (Homo sapiens) (UniProt P41143); experiment: Selectivity ratio between Ke value to that of DAMGO (using DPDPE as agonist; delta agonist/DAMGO); format: functional; method in brief: as §2
[14] = Mu opioid activity was evaluated on electrically stimulated guinea pig ileum by using morphine(M) as standard.; format: tissue-based; method in brief: as §1
[15] = Ratio of antagonistic activity of treated/control; antinociceptive effect of DPDPE opioid agonist in Mice; format: functional; method in brief: as §4
[16] = biological target: T4, Mu-type opioid receptor (Cavia porcellus, UniProt P97266); experiment: Binding affinity against Opioid receptor mu 1 in Guinea pig brain membranes; format: cell membranes, Membrane; method in brief: as §3
[17] = tested on: Delta-type opioid receptor; experiment: Delta opioid activity on Mouse vas deference using DADLE as standard; method in brief: as §1
[18] = biological target: Kappa-type opioid receptor (Cavia porcellus) (UniProt P41144); experiment: Ke value was obtained from IC50 ratio value when compared with kappa opioid agonist in Guinea pig Ileum using EK as radioligand; format: functional, tissue-based; method in brief: as §1
[19] = biological target: Delta-type opioid receptor (Mus musculus) (UniProt P32300); experiment: Ke value was obtained from IC50 ratio value when compared with delta opioid agonist in MVD preparations using DADLE as radioligand; format: functional; method in brief: as §1
[20] = biological target: Kappa-type opioid receptor (Homo sapiens) (UniProt P41145); experiment: Selectivity ratio between Ke value to that of DAMGO (using EK as agonist; k agonist/DAMGO); format: functional; method in brief: as §2
[21] = Ratio of antagonistic activity of treated/control; antinociceptive effect of U-50488 opioid agonist in Mice; format: functional; method in brief: as §4
[22] = biological target: T2, Opioid receptors; mu & kappa (Homo sapiens); experiment: Selectivity ratio between kappa to that of mu opioid receptor; format: protein assay; method in brief: as §1
[23] = tested on: Mus musculus; experiment: Antagonistic activity after subcutaneous administration (6.2 umol/kg) with a peak time of 30 mins in mice (using U-50488 as agonist, kappa selective); format: functional; settings: sc, 0.5 h; method in brief: as §4
[24] = Kappa opioid activity was evaluated on electrically stimulated guinea pig ileum by using ethylketazocine (EK) as standard.; format: tissue-based; method in brief: as §1
[25] = biological target: Mu-type opioid receptor (Cavia porcellus) (UniProt P97266); experiment: Ke value is obtained from IC50 ratio value when compared with Opioid receptor mu 1 agonist in Guinea pig Ileum using DAMGO as radioligand; format: functional, tissue-based; method in brief: as §1
[26] = biological target: Kappa-type opioid receptor (Cavia porcellus) (UniProt P41144); experiment: Ke value was obtained from IC50 ratio values when compared with Opioid receptor kappa 1 agonist in Guinea pig Ileum using EK as radioligand; format: functional, tissue-based; method in brief: as §1
[27] = Selectivity ratio between morphine and ethylketazocine potencies in GPI and MVD preparations; method in brief: as §1
[28] = biological target: Delta-type opioid receptor (Mus musculus) (UniProt P32300); experiment: Ke value is obtained from IC50 ratio values when compared with delta opioid agonists in MVD preparations using DADLE as radioligand; format: functional; method in brief: as §1
[29] = biological target: T3, Kappa-type opioid receptor; experiment: Binding affinity against Opioid receptor kappa 1 in Guinea pig brain membranes; format: cell membranes, Membrane; method in brief: as §3
[30] = biological target: T4, Mu-type opioid receptor; experiment: Opioid receptor mu 1 antagonistic activity in guinea pig ileum; format: functional, tissue-based; method in brief: as §1
[31] = Selectivity ratio between DADLE and ethylketazocine potencies in GPI and MVD preparations; method in brief: as §1

Kappa-type opioid receptor (Cavia porcellus), sequence (P41144 whole entry): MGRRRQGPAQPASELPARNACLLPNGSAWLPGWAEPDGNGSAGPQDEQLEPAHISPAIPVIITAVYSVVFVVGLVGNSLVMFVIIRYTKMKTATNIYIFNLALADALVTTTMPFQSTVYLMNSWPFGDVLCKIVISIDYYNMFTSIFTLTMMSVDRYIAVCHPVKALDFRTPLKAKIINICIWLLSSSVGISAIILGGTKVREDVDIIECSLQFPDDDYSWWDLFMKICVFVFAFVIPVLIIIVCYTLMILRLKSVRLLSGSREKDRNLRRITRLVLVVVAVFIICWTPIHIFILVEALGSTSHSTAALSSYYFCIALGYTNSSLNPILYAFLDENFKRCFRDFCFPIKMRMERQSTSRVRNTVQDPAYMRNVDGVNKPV
Mu-type opioid receptor (Cavia porcellus), sequence (P97266 whole entry): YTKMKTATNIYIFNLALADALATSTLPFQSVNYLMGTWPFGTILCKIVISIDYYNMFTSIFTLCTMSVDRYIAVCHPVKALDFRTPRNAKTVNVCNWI
T4 sequence (P97266 whole entry): as above
Delta-type opioid receptor (Homo sapiens), sequence (P41143 whole entry): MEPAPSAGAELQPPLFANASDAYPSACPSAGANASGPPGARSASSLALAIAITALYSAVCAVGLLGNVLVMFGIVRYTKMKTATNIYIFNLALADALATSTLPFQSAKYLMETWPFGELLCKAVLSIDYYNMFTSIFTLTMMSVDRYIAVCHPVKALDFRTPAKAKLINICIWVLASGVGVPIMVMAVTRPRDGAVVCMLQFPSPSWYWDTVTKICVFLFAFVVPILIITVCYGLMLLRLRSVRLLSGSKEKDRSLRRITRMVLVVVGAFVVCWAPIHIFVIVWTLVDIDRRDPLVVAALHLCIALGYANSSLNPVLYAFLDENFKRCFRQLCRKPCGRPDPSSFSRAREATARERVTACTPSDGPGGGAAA
T2 sequence (P35372 whole entry, looked up): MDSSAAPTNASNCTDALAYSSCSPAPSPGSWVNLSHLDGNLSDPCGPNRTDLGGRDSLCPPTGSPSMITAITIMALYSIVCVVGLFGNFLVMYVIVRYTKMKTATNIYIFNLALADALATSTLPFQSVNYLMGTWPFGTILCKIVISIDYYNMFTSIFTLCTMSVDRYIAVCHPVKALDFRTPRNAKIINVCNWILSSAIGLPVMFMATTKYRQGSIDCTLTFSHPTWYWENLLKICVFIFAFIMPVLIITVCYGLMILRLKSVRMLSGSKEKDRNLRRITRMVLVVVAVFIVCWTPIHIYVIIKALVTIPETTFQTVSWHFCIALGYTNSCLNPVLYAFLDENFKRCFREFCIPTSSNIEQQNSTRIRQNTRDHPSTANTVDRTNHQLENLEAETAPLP
T2 sequence (P41145 whole entry, looked up): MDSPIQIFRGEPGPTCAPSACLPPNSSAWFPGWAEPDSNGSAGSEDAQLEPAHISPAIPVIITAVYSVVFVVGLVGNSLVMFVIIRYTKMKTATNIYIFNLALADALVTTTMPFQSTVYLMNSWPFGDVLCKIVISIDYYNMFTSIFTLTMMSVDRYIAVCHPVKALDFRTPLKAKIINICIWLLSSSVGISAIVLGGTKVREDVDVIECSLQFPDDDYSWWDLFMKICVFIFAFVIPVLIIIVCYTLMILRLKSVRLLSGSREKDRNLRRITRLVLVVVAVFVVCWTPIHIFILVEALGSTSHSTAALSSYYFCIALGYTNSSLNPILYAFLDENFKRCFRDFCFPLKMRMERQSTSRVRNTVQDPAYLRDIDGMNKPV
T1 sequence (P35372 whole entry, looked up): as the sequence (P35372 whole entry, looked up) above
T1 sequence (P41143 whole entry, looked up): as the sequence (P41143 whole entry) above
Delta-type opioid receptor (Mus musculus), sequence (P32300 whole entry): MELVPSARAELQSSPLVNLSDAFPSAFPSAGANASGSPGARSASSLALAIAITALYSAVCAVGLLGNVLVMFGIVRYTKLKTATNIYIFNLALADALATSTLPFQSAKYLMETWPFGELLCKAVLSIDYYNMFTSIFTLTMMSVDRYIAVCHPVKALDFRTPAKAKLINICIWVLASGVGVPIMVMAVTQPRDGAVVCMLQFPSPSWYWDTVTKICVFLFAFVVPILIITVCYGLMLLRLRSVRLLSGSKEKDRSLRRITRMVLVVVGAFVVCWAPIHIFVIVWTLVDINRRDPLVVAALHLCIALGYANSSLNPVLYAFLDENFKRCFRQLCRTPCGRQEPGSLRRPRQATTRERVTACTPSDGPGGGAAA
T3 sequence (P41144 whole entry): as the sequence (P41144 whole entry) above
Kappa-type opioid receptor (Homo sapiens), sequence (P41145 whole entry): as the sequence (P41145 whole entry, looked up) above

NC1=NC([C@]2(N)CC[C@@]3(O)[C@H]4Cc5ccc(O)c6c5C3(CCN4CC3CC3)[C@H]2O6)=N[C@]12CC[C@@]1(O)[C@H]3Cc4ccc(O)c5c4C1(CCN3CC1CC1)[C@H]2O5
Ke ratio [1]: 184
Ke [2]: 66 nM
Ke [3]: 0.07 nM
Ke ratio [4]: 814
Ke ratio [5]: 90
Ki [6]: 88 nM
ED50 [7]: 16 nM mouse-1
Ke [8]: 4.7 nM
ED50 [9]: 68.7 µmol/kg
Ke ratio [10]: 187
ED50 ratio [11]: 4
Ke ratio [12]: 67
Ke ratio [13]: 943
IC50 ratio [14]: 65
ED50 ratio [15]: 0.66
Ki [16]: 0.98 nM
IC50 ratio [17]: 2.8
Ke [18]: 12 nM
Ke [19]: 57 nM
Ke ratio [20]: 171
ED50 ratio [21]: 0.72
Ke ratio [22]: 40
ED50 [23]: 25.6 µmol/kg
IC50 ratio [24]: 9.1

CC(=O)NC1=NC([C@]2(NC(C)=O)CC[C@@]3(O)[C@H]4Cc5ccc(O)c6c5C3(CCN4CC3CC3)[C@H]2O6)=N[C@]12CC[C@@]1(O)[C@H]3Cc4ccc(O)c5c4C1(CCN3CC1CC1)[C@H]2O5
Ke [25]: 1.9 nM
IC50 ratio [14]: 11.7
IC50 ratio [17]: 1.4
Ke [26]: 44 nM
Ke ratio [27]: 23
IC50 ratio [24]: 3.3

N[C@]1(C(=O)O)CC[C@@]2(O)[C@H]3Cc4ccc(O)c5c4C2(CCN3CC2CC2)[C@H]1O5
Ke [28]: 139 nM
Ke selectivity ratio [1]: 214
Ke [25]: 0.65 nM
IC50 ratio [14]: 154
IC50 ratio [17]: 1.7
Ke [26]: 19 nM
Ke selectivity ratio [22]: 30
IC50 ratio [24]: 6.2

N[C@@]1(C(=O)O)CC[C@@]2(O)[C@H]3Cc4ccc(O)c5c4C2(CCN3CC2CC2)[C@H]1O5
Ke [25]: 27 nM
IC50 ratio [14]: 4.8
IC50 ratio [17]: 1.1
Ke [26]: 10 nM
IC50 ratio [24]: 1.9

N[C@@]1(C2=NC(=O)[C@@]3(CC[C@@]4(O)[C@H]5Cc6ccc(O)c7c6C4(CCN5CC4CC4)[C@H]3O7)N2)CC[C@@]2(O)[C@H]3Cc4ccc(O)c5c4C2(CCN3CC2CC2)[C@H]1O5
Ke ratio [5]: 5
Ke ratio [10]: 151
Ke [25]: 0.46 nM
IC50 ratio [14]: 11.8
Ki [29]: 5.8 nM
IC50 ratio [17]: 0.87
IC50 ratio [24]: 1.1

N=C(N)[C@]1(N)CC[C@@]2(O)[C@H]3Cc4ccc(O)c5c4[C@@]2(CCN3CC2CC2)[C@H]1O5
IC50 [30]: 18 nM

N#C[C@@]1(N)CC[C@@]2(O)[C@H]3Cc4ccc(O)c5c4C2(CCN3CC2CC2)[C@H]1O5
Ke [28]: 67 nM
Ke [25]: 1.3 nM
IC50 ratio [14]: 79
IC50 ratio [17]: 2.5
Ke [26]: 6 nM
Ke ratio [31]: 52
Ke ratio [27]: 4.7
IC50 ratio [24]: 17.5

NC(=O)[C@]1(N)CC[C@@]2(O)[C@H]3Cc4ccc(O)c5c4C2(CCN3CC2CC2)[C@H]1O5
Ke [25]: 9.8 nM
IC50 ratio [14]: 11.2
IC50 ratio [17]: 0.89
Ke [26]: 44 nM
Ke ratio [22]: 4.5
IC50 ratio [24]: 3.3

O=C1NC(=O)[C@@]2(CC[C@@]3(O)[C@H]4Cc5ccc(O)c6c5[C@@]3(CCN4CC3CC3)[C@H]2O6)N1
IC50 [30]: 71 nM
